Measurements as given in ChEMBL document CHEMBL2311257, “Synthesis and antioxidant activity of thymol and carvacrol based Schiff bases” (Bioorg Med Chem Lett, 2013).
Values after ≈ are worked out from the molar mass of the structure shown. Active and inactive are the calls of the source. The rule behind the calls is not given here.

Columns and labels:
Type in all cases: functional
[1] = system: Radical scavenging activity; assay: Antioxidant activity assessed as DPPH radical scavenging activity in ethanol solution at 100 ug/mL
Procedure, shortened: (§1)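 Compound dissolved in ethanol, then ethanolic DPPH added. Incubated 30 min in the dark. DPPH decrease read as absorbance at 517 nm against an ethanol blank, with ascorbic acid as reference. % activity = [(A0 − Ai)/A0] × 100, where A0 is absorbance without compound and Ai with compound. IC50 taken from activity across concentrations.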

[2] = system: Radical scavenging activity; assay: Antioxidant activity assessed as DPPH radical scavenging activity in chloroform solution at 100 ug/mL
[3] = system: Radical scavenging activity; assay: Antioxidant activity assessed as DPPH radical scavenging activity in ethanol solution; procedure, shortened: as §1
[4] = system: Radical scavenging activity; assay: Antioxidant activity assessed as DPPH radical scavenging activity in chloroform solution at 10 ug/mL
[5] = system: Radical scavenging activity; assay: Antioxidant activity assessed as DPPH radical scavenging activity in chloroform solution at 50 ug/mL
[6] = system: Radical scavenging activity; assay: Antioxidant activity assessed as DPPH radical scavenging activity in chloroform solution at 5 ug/mL
[7] = system: Radical scavenging activity; assay: Antioxidant activity assessed as DPPH radical scavenging activity in ethanol solution at 5 ug/mL; procedure, shortened: as §1
[8] = system: Radical scavenging activity; assay: Antioxidant activity assessed as DPPH radical scavenging activity in chloroform solution at 25 ug/mL
[9] = Antioxidant activity assessed as ABTS radical scavenging activity at 5 ug/mL
Procedure, shortened: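 ABTS radical cation solution diluted in ethanol to an absorbance of 0.7–0.9 at 734 nm, 30 °C. Equal volume added to ethanolic compound solution (5 µg/mL). Absorbance read after 1 min and converted to percent inhibition.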

[10] = system: Radical scavenging activity; assay: Antioxidant activity assessed as DPPH radical scavenging activity in chloroform solution
[11] = system: Radical scavenging activity; assay: Antioxidant activity assessed as DPPH radical scavenging activity in ethanol solution at 25 ug/mL; procedure, shortened: as §1
[12] = system: Radical scavenging activity; assay: Antioxidant activity assessed as DPPH radical scavenging activity in ethanol solution at 50 ug/mL; procedure, shortened: as §1
[13] = system: Radical scavenging activity; assay: Antioxidant activity assessed as DPPH radical scavenging activity in ethanol solution at 10 ug/mL; procedure, shortened: as §1

| SMILES | Activity [1] [%] | Activity [2] [%] | IC50 [3] [mg/L] | Activity [4] [%] | Activity [5] [%] | Activity [6] [%] | Activity [7] [%] | Activity [8] [%] | Activity [9] | IC50 [10] [mg/L] | Activity [11] [%] | Activity [12] [%] | Activity [13] [%] |
| --- | --- | --- | --- | --- | --- | --- | --- | --- | --- | --- | --- | --- | --- |
| COc1cc(/C=N/c2cc(C(C)C)c(O)cc2C)cc(OC)c1 | 78.4 | 89.1 | 26.71 (≈ 85.2 µM) | 37 | 84.2 | 21.8 | 24.5 | 59.5 | Active | 25.47 (≈ 81.3 µM) | 62.9 | 71.5 | 40.4 |
| Cc1cc(/N=C/c2ccccc2O)c(C(C)C)cc1O | 89.3 | 90.4 | 11.61 (≈ 43.1 µM) | 40.8 | 86.1 | 32.6 | 33 | 65.1 | Active | 16.09 (≈ 59.7 µM) | 70.6 | 79.9 | 46.8 |
| COc1ccc(/C=N/c2cc(C(C)(C)C)c(O)cc2C)cc1OC | 90 | 87.1 | 17.03 (≈ 52 µM) | 35.3 | 82.1 | 22.6 | 27.4 | 72 | Active | 22.05 (≈ 67.3 µM) | 62.2 | 81.9 | 49 |
| Cc1cc(O)c(C(C)C)cc1/N=C/c1cc(Br)c(O)c(Br)c1 | 95.2 | 90.1 | 8.33 (≈ 19.5 µM) | 46.1 | 77.4 | 25.2 | 24.1 | 69.2 | Active | 17.98 (≈ 42.1 µM) | 78.7 | 92.3 | 51.8 |
| CCc1ccc(/C=N/c2cc(C)c(O)cc2C(C)C)cc1 | 82.3 |  | 25.34 (≈ 90.1 µM) |  |  |  | 23.4 |  |  |  | 61.3 | 75.2 | 42.1 |
| Cc1cc(O)c(C(C)(C)C)cc1/N=C/c1cccnc1 | 78.3 |  | 34.03 (≈ 127 µM) |  |  |  | 20.1 |  |  |  | 54.5 | 70.3 | 37.6 |
| CCc1ccc(/C=N/c2cc(C(C)C)c(O)cc2C)cc1 | 77 |  | 21.62 (≈ 76.8 µM) |  |  |  | 28.8 |  |  |  | 64.7 | 72.4 | 43 |
| Cc1ccc(C(C)C)c(O)c1 [THYMOL] | 29.5 |  | 167.57 (≈ 1120 µM) |  |  |  | 3.07 |  |  |  | 14.7 | 21.3 | 5.49 |
| Cc1cc(/N=C/c2ccccn2)c(C(C)C)cc1O | 78.1 |  | 24.4 (≈ 95.9 µM) |  |  |  | 23.4 |  |  |  | 65.2 | 75.5 | 41.2 |
| Cc1cc(O)c(C(C)C)cc1/N=C/c1ccc2c(c1)OCO2 | 89.5 |  | 11.95 (≈ 40.2 µM) |  |  |  | 27.3 |  |  |  | 74.5 | 82.5 | 48 |
| Cc1ccc(C(C)(C)C)c(O)c1 | 28.6 |  | 173.95 (≈ 1060 µM) |  |  |  | 3.29 |  |  |  | 11.3 | 19.6 | 4.69 |
| CCCc1ccc(/C=N/c2cc(C)c(O)cc2C(C)C)cc1 | 84.7 |  | 22.03 (≈ 74.6 µM) |  |  |  | 23.9 |  |  |  | 63.9 | 76.6 | 44.6 |
| CCCc1ccc(/C=N/c2cc(C(C)C)c(O)cc2C)cc1 | 72.5 |  | 20.16 (≈ 68.2 µM) |  |  |  | 25.1 |  |  |  | 65.5 | 69.2 | 50.7 |
| Cc1cc(O)c(C(C)C)cc1/N=C/c1ccc(C(C)(C)C)cc1 | 83.8 |  | 18.37 (≈ 59.4 µM) |  |  |  | 23.6 |  |  |  | 66.2 | 73.5 | 51.6 |
